# ChEMBL document CHEMBL4428038, “Overcoming chloroquine resistance in malaria: Design, synthesis and structure-activity relationships of novel chemoreversal agents” (Eur J Med Chem, 2016)
# The source made the active and inactive calls. No cut-off for these calls is given here.
# Legend:
# [1] = Therapeutic index, ratio of IC50 for human AC10 cells to EC50 for chloroquine-resistant Plasmodium falciparum K1 isolate MRA-159 CRT CVIET haplotype mutant; type: toxicity; details: read-out: Ratio IC50/EC50
# Outline: (§1)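 Host-cell IC50 was measured by ATP-luminescence viability assay in TAMH hepatocytes (mean of n = 4 independent determinations) or AC10 cardiomyocytes. Each IC50 was divided by the K1 EC50, the concentration of chemoreversal agent that halves the chloroquine concentration needed for 50% parasite inhibition.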
# [2] = test system: T1, Chloroquine resistance transporter (Plasmodium falciparum), Q9N623 [K76T]; assay: Inhibition of CRT K76T mutant in chloroquine/artemisinin-resistant Plasmodium falciparum ARS272 assessed as reversal of chloroquine resistance by measuring reduction in chloroquine IC50 at 500 nM relative to chloroquine alone
# T1 sequence (whole entry): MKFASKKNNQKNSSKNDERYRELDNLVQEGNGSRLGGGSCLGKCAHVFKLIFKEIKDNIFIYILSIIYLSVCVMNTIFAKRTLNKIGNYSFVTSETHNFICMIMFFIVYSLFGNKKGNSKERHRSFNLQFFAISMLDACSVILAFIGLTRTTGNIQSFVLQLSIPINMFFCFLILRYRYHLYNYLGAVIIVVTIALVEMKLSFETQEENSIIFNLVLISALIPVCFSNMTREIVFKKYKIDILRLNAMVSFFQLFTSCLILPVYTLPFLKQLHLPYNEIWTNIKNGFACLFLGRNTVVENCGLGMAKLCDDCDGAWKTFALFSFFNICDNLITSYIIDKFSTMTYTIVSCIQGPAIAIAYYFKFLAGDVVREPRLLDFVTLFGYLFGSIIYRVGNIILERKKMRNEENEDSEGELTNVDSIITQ
# [3] = Resistance index, ratio of chloroquine IC50 for intermediate chloroquine-resistant Plasmodium falciparum 7G8 isolate MRA-154 CRT SVMNT haplotype mutant to chloroquine IC50 for chloroquine-sensitive Plasmodium falciparum 3D7 isolate MRA-102 at 500 nM
# Outline: (§2)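 Chloroquine IC50 was measured with the chemoreversal agent fixed at 500 nM in K1 or 7G8 and in sensitive 3D7 (means, n = 3). The resistance ratio is the chloroquine IC50 in K1 or 7G8 divided by the chloroquine IC50 in 3D7.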
# Plasmodium falciparum K1 [4] = assay: Inhibition of CRT CVIET haplotype mutant in Plasmodium falciparum K1 isolate MRA-159 infected in erythrocytes assessed as chloroquine-coumarin probe accumulation at 10 uM after 10 hrs by Hoechst 33342 staining based flow cytometry (reference value: 35.57 +/- 3.84%); type: cell-based; design: scale not given: the % may be the effect or the level left
# Outline: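 Infected erythrocyte cultures at 2.5% hematocrit and 7–12% parasitemia, synchronized to late-ring/early-trophozoite stage, were incubated with chloroquine-coumarin probe plus test agent for 10 h at 37 C. Cells were then washed, resuspended in PBS and read by flow cytometry (405 nm excitation, 450/50 filter). Hoechst-stained duplicate wells set parasitemia. Uptake = % infected erythrocytes fluorescent. Controls: PBS (negative), desipramine and parent compound (positive). ≥3 independent experiments; mean ± SEM.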
# Plasmodium falciparum [5] = assay: Intrinsic antimalarial activity against chloroquine/artemisinin-resistant Plasmodium falciparum ARS272 harboring CRT K76T mutant assessed as reduction in parasite viability at 500 nM; type: functional, organism-based
# [6] = test system: T1, Chloroquine resistance transporter (Plasmodium falciparum), Q9N623 [K76T]; assay: Inhibition of CRT K76T mutant in chloroquine-resistant Plasmodium falciparum NHP4559 assessed as reversal of chloroquine resistance by measuring reduction in chloroquine IC50 at 500 nM relative to chloroquine alone
# [7] = Cytotoxicity against human AC10 cells assessed as reduction in cell viability by CellTiter-Glo assay; type: cell-based
# Outline: (§3)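 For TAMH (hepatocyte line) and AC10 (cardiomyocyte line), viability was read by ATP luminescence (CellTiter-Glo), and the value reported is IC50.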
# [8] = Aqueous kinetic solubility of compound in pH 7.4 solution incubated for 24 hrs; type: physicochemical; details: for solubility kinetic at 24 h: aqueous solution pH 7.4, pH 7.4, read-out: Kinetic_solubility
# Plasmodium falciparum [9] = assay: Intrinsic antimalarial activity against intermediate chloroquine-resistant Plasmodium falciparum 7G8 isolate MRA-154 harboring CRT SVMNT haplotype mutant assessed as reduction in parasite viability at 500 nM; type: functional, organism-based
# [10] = test system: T1, Chloroquine resistance transporter (Plasmodium falciparum), Q9N623 [K76T]; assay: Inhibition of CRT K76T mutant in chloroquine-resistant Plasmodium falciparum Dd2 isolate MRA-156 assessed as reversal of chloroquine resistance by measuring reduction in chloroquine IC50 at 500 nM relative to chloroquine alone
# [11] = Resistance index, ratio of chloroquine IC50 for chloroquine-resistant Plasmodium falciparum K1 isolate MRA-159 CRT CVIET haplotype mutant to chloroquine IC50 for chloroquine-sensitive Plasmodium falciparum 3D7 isolate MRA-102 at 500 nM; outline: as §2
# [12] = test system: T1, Chloroquine resistance transporter (Plasmodium falciparum), Q9N623 [K76T]; assay: Inhibition of CRT K76T mutant in chloroquine/artemisinin-resistant Plasmodium falciparum NHP4773 assessed as reversal of chloroquine resistance by measuring reduction in chloroquine IC50 at 500 nM relative to chloroquine alone
# Plasmodium falciparum [13] = assay: Intrinsic antimalarial activity against chloroquine/artemisinin-resistant Plasmodium falciparum ARS233 harboring CRT K76T mutant assessed as reduction in parasite viability at 500 nM; type: functional, organism-based
# Plasmodium falciparum [14] = assay: Potentiation of chloroquine-induced antimalarial activity against chloroquine-sensitive Plasmodium falciparum 3D7 isolate MRA-102 assessed as reduction in chloroquine IC50 at 500 nM relative to chloroquine alone; type: functional
# [15] = Permeability of compound incubated for 16 hrs at pH 7.4 by PAMPA; type: ADME; details: read-out: Peff
# Plasmodium falciparum [16] = assay: Intrinsic antimalarial activity against chloroquine-sensitive Plasmodium falciparum HB3 isolate MRA-155 assessed as reduction in parasite viability at 500 nM; type: functional, organism-based
# Plasmodium falciparum [17] = assay: Potentiation of chloroquine-induced antimalarial activity against chloroquine-sensitive Plasmodium falciparum HB3 isolate MRA-155 assessed as reduction in chloroquine IC50 at 500 nM relative to chloroquine alone; type: functional
# Plasmodium falciparum [18] = assay: Intrinsic antimalarial activity against chloroquine-resistant Plasmodium falciparum K1 isolate MRA-159 harboring CRT CVIET haplotype mutant assessed as reduction in parasite viability at 500 nM; type: functional, organism-based
# [19] = test system: Plasmodium falciparum 7G8; assay: Inhibition of CRT SVMNT haplotype mutant in intermediate chloroquine-resistant Plasmodium falciparum 7G8 isolate MRA-154 t assessed as reversal of chloroquine resistance by measuring reduction in chloroquine IC50 at 500 nM relative to chloroquine alone
# Plasmodium falciparum [20] = assay: Intrinsic antimalarial activity against chloroquine/artemisinin-resistant Plasmodium falciparum NHP4773 harboring CRT K76T mutant assessed as reduction in parasite viability at 500 nM; type: functional, organism-based
# [21] = Therapeutic index, ratio of IC50 for TAMH to EC50 for chloroquine-resistant Plasmodium falciparum K1 isolate MRA-159 CRT CVIET haplotype mutant; type: toxicity; details: mouse, TAMH cells; read-out: Ratio IC50/EC50; outline: as §1
# [22] = Permeability of compound incubated for 6 hrs at pH 7.4 by PAMPA; type: ADME; details: read-out: Peff
# [23] = Inhibition of CRT CVIET haplotype mutant in chloroquine-resistant Plasmodium falciparum K1 isolate MRA-159 assessed as reversal of chloroquine resistance by measuring reduction in chloroquine IC50 relative to chloroquine alone
# Outline: (§4)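 Chloroquine IC50 was determined in the presence of a fixed 500 nM chemoreversal agent, against chloroquine alone. The RMI is the ratio of chloroquine IC50 with agent to chloroquine IC50 alone. Mean of n = 3; two-tailed t test versus chloroquine without agent.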
# TAMH = assay: Cytotoxicity against TAMH assessed as reduction in cell viability by CellTiter-Glo assay; type: cell-based; details: Mus musculus; outline: as §3
# Plasmodium falciparum [24] = assay: Intrinsic antimalarial activity against chloroquine-resistant Plasmodium falciparum Dd2 isolate MRA-156 harboring CRT K76T mutant assessed as reduction in parasite viability at 500 nM; type: functional, organism-based
# Plasmodium falciparum [25] = assay: Intrinsic antimalarial activity against chloroquine-sensitive Plasmodium falciparum 3D7 isolate MRA-102 assessed as reduction in parasite viability at 500 nM; type: functional, organism-based
# [26] = test system: T1, Chloroquine resistance transporter (Plasmodium falciparum), Q9N623 [K76T]; assay: Inhibition of CRT K76T mutant in chloroquine/artemisinin-resistant Plasmodium falciparum ARS233 assessed as reversal of chloroquine resistance by measuring reduction in chloroquine IC50 at 500 nM relative to chloroquine alone
# Plasmodium falciparum [27] = assay: Intrinsic antimalarial activity against chloroquine-resistant Plasmodium falciparum NHP4559 harboring CRT K76T mutant assessed as reduction in parasite viability at 500 nM; type: functional, organism-based
# Plasmodium falciparum K1 [28] = assay: Inhibition of CRT CVIET haplotype mutant in chloroquine-resistant Plasmodium falciparum K1 isolate MRA-159 assessed as reversal of chloroquine resistance by measuring reduction in chloroquine IC50 at 500 nM relative to chloroquine alone
# [29] = Inhibition of CRT CVIET haplotype mutant in Plasmodium falciparum K1 isolate MRA-159 infected in erythrocytes assessed as reversal of chloroquine resistance by measuring reduction in chloroquine IC50 by Hoechst 33342 staining based flow cytometry; type: cell-based; outline: as §4
# [30] = Solubility of compound in DMSO at 10 uM; type: physicochemical
# Outline: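 Solubility judged under the probe-3 uptake assay conditions. DMSO stocks were stored in aliquots and diluted to working concentration with PBS, protected from light. The compound was added to K1 parasite cultures (2.5% hematocrit, late-ring/early-trophozoite stage) with 6 of fluorescent CQ probe and incubated for 10 h at 37 °C.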
Compound,Ratio IC50 [2],Ratio IC50 [3],Activity (Plasmodium falciparum K1 [4]),Activity (Plasmodium falciparum [5]),Ratio IC50 [6],Activity (Plasmodium falciparum [9]),Ratio IC50 [10],Ratio IC50 [11],Ratio IC50 [12],Activity (Plasmodium falciparum [13]),Ratio IC50 (Plasmodium falciparum [14]),Activity (Plasmodium falciparum [16]),Ratio IC50 (Plasmodium falciparum [17]),Activity (Plasmodium falciparum [18]),Ratio IC50 [19],Activity (Plasmodium falciparum [20]),Activity (Plasmodium falciparum [24]),Activity (Plasmodium falciparum [25]),Ratio IC50 [26],Activity (Plasmodium falciparum [27]),also measured
NC(=O)C(CCN1CCC(O)(c2ccc(Cl)cc2)CC1)(c1ccccc1)c1ccccc1,0.94,6.2,73.5%,inactive,1.01,inactive,1.16,14.8,0.96,inactive,1.23,inactive,1.06,inactive,1.25,inactive,inactive,inactive,0.91,inactive,selectivity ratio [1]: 94; IC50 [7]: 45200 nM; solubility kinetic at 24 h [8]: > 450 µg/mL; Papp at 16 h [15]: 1.78 ×10⁻⁶ cm/s; selectivity ratio [21]: 210; Papp at 6 h [22]: 0.65 ×10⁻⁶ cm/s; EC50 [23]: 482 nM; IC50 (TAMH): 101000 nM; Ratio IC50 (Plasmodium falciparum K1 [28]): 0.89
Ic1ccccc1CN[C@@H]1C2CCN(CC2)[C@@H]1C(c1ccccc1)c1ccccc1,0.26,3.4,80.5%,inactive,0.28,inactive,0.37,5,0.27,inactive,1.07,inactive,1.09,inactive,0.59,inactive,inactive,inactive,0.2,inactive,solubility kinetic at 24 h [8]: 31 µg/mL; Papp at 16 h [15]: 8.24 ×10⁻⁶ cm/s; EC50 [29]: 98 nM; selectivity ratio [21]: 175; Papp at 6 h [22]: 10.4 ×10⁻⁶ cm/s; IC50 (TAMH): 17200 nM; Ratio IC50 (Plasmodium falciparum K1 [28]): 0.26
CN1CCN(C2Cc3ccccc3Sc3ccccc32)CC1 (stereo unspecified),–,–,–,–,–,–,–,–,–,–,–,–,–,–,–,–,–,–,–,–,solubility [30]: Insoluble
CN1CCN(C2Cc3ccccc3Sc3ccc(Cl)cc32)CC1 (stereo unspecified) [CLOROTEPINE],1.05,6.4,82.8%,inactive,1.09,inactive,0.98,18.1,0.87,inactive,1.07,inactive,1.04,inactive,1.12,inactive,inactive,inactive,0.87,inactive,solubility kinetic at 24 h [8]: 34.9 µg/mL; EC50 [29]: 1270 nM; Ratio IC50 (Plasmodium falciparum K1 [28]): 0.94
CC(C)(C)OC(=O)N1CCN(C2Cc3ccccc3Sc3ccccc32)CC1 (stereo unspecified),–,–,–,–,–,–,–,–,–,–,–,–,–,–,–,–,–,–,–,–,solubility [30]: Insoluble
CN(C)C(=O)C(CCN1CCC(O)(c2ccc(Cl)cc2)CC1)(c1ccccc1)c1ccccc1 [LOPERAMIDE],0.75,3.4,87.6%,inactive,0.79,inactive,0.82,14,0.64,inactive,1.08,inactive,1.04,inactive,0.59,inactive,inactive,inactive,0.64,inactive,"Kinetic_solubility ([8]; buffer, pH 7.4, 24 h): 410 µg/mL; Papp at 16 h [15]: 12.5 ×10⁻⁶ cm/s; EC50 [29]: 685 nM; Papp at 6 h [22]: 16 ×10⁻⁶ cm/s; Ratio IC50 (Plasmodium falciparum K1 [28]): 0.74"
